# Experimental data collected from several papers.
# Target: Serine-protein kinase ATM (ATM, Homo sapiens, UniProt Q13315)
SMILES,assay,conditions,measurement,value
Cc1cnc(NC2CCOCC2)nc1-n1cnc(C(=O)NC(CN)c2cc(F)cc(Cl)c2)c1 (centres unmarked),"enzyme activity, inhibitor, radiometric",1 µM,remaining activity,102%
Cc1ccc(NC(=O)c2ccc(C)c(C(F)(F)F)c2)cc1C#Cc1nn(C2CCC(O)CC2)c2ncnc(N)c12 (centres unmarked),cell-free assay,10 µM,remaining signal,102%
Cc1ccc(C(=O)NCc2ccsc2)cc1C#Cc1cn(C(C)C)c2ncnc(N)c12,"enzyme activity, inhibitor",1 µM,activity vs control,101%
COc1cc(Cl)c(C(=O)N[C@@H](CN[C@H]2CC[C@@H](N)CC2)Cc2ccc(C#N)cc2)cc1-c1ccc(CN[C@H](C)c2ccc(C)cc2)o1,"enzyme activity, inhibitor",1 µM,remaining activity,106%
CCCCNc1ncc2c(-c3ccc(F)cc3)nn(C[C@H]3CC[C@H](N)CC3)c2n1,"target engagement in cells, inhibitor, chemoproteomics",20 mM,inhibition,57.4%
CN1CC(Oc2cnc(C#N)cc2-c2ccn3nc(NC(=O)C4CC4)cc3c2)C1,"enzyme activity, inhibitor",1 µM,inhibition,14%
COc1cccc2c(NCc3ccccc3)nc(-n3c(N)nc4ccccc43)nc12,"target engagement in cells, inhibitor, chemoproteomics",20 mM,inhibition,-4.3%
Cc1cc(NC(=O)c2cccc3cc(-c4cccc5[nH]nc(N)c45)ccc23)ccc1F,"enzyme activity, inhibitor",0.1 µM,activity vs control,94%
